This passage reports Activity, inhibition and IC50 results from ChEMBL document CHEMBL4014281, “Design, synthesis and biological evaluation of gentiopicroside derivatives as potential antiviral inhibitors” (Eur J Med Chem, 2017).

In one data set the test system is MDCK. The experiment in a line: Cytotoxicity against MDCK cells at 50 uM after 40 hrs by CellTiter-Glo assay. Type of data set: cell-based, Canis lupus familiaris. As to conditions: dog. A digest of the protocol:
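Uninfected MDCK cells grown overnight, then cultured 40 h in 1% FBS medium with test compound (50 μM in screen). Viability read by CellTiter-Glo luminescence. DMSO as negative control. Triplicate experiments, standard deviations shown.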

For data set [1], the system named is Hepatitis C virus. The experiment in a line: Antiviral activity against HCV pseudoparticle harboring HCV envelope protein E1 and E2 assessed as inhibition of pseudoparticle entry into human Huh7 cells at 1 uM measured after 3 days by Bright-Glo luciferase reporter gene assay relative to control. Type of data set: functional, Hepacivirus hominis. Conditions: Huh-7, 72 h. A digest of the protocol: (§1)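 HCV pseudoparticle entry screen with each compound at 1 µM and 5 µM in 1% DMSO. DMSO-only wells set maximum entry (negative control); echinocystic acid served as the entry-blocking positive control.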
A general note: A reporter such as luciferase makes a cellular process visible.

Data set [2] concerns Hepatitis C virus. The experiment in a line: Antiviral activity against HCV pseudoparticle harboring HCV envelope protein E1 and E2 assessed as inhibition of pseudoparticle entry into human Huh7 cells at 5 uM measured after 3 days by Bright-Glo luciferase reporter gene assay relative to control. Type of data set: functional, Hepacivirus hominis. As to conditions: Huh-7, 72 h. A digest of the protocol:
as §1

The test system of data set [3] is Hepatitis C virus. The experiment in a line: Antiviral activity against HCV pseudoparticle harboring HCV envelope protein E1 and E2 assessed as inhibition of pseudoparticle entry into human Huh7 cells measured after 3 days by Bright-Glo luciferase reporter gene assay. Type of data set: functional. As to conditions: Hepacivirus hominis.
Data set [4] deals with Influenza A virus (A/WSN/1933(H1N1)). The experiment in a line: Antiviral activity against Influenza A virus (A/WSN/1933(H1N1)) infected in MDCK cells assessed as reduction in virus-induced cytopathic effect at 50 uM after 40 hrs by CellTiter-Glo assay. The format is functional, cell-based. A digest of the protocol: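 Single-concentration screen: overnight-seeded MDCK cells were infected (MOI 0.1) in DMEM/1% FBS with […] TPCK-trypsin, compound at 1% final DMSO. CellTiter-Glo read-out after 40 h. Oseltamivir positive control; triplicate experiments, standard deviations shown.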
On the technique in general: Protection from cytopathic effect is a common read-out in antiviral testing.

Data set [5] is described as follows: Antiviral activity against Influenza A virus (A/WSN/1933(H1N1)) infected in MDCK cells assessed as reduction in virus-induced cytopathic effect after 40 hrs by CellTiter-Glo assay. The format is functional, cell-based. Put shortly: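 MDCK cells were seeded and incubated overnight, then infected (MOI 0.1) in DMEM with 1% FBS, […] TPCK-trypsin and compound dose series at 1% final DMSO. Cell viability was read by CellTiter-Glo luminescence after 40 h. IC50 is the concentration giving 50% inhibition of viral replication; oseltamivir was the positive control.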

Data set [6] deals with Influenza A virus (A/WSN/1933(H1N1)). The experiment in a line: Antiviral activity against Influenza A virus (A/WSN/1933(H1N1)) infected in MDCK cells assessed as reduction in virus-induced cytopathic effect at 50 uM by microscopic method. The format is functional, cell-based. Put shortly: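 CPE in compound-treated infected MDCK wells was inspected directly by light microscopy, with DMSO-treated infected wells as comparator.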

SMILES strings stand for the structures. pIC50: −log10 of the molar value. Calls of active or inactive are those of the source. The rule behind the calls is not given here.

For `C=C[C@@H]1C2=CCOC(=O)C2=CO[C@H]1O[C@@H]1O[C@H](COC(c2ccccc2)(c2ccccc2)c2ccccc2)[C@@H](O)[C@H](O)[C@H]1O`, the Activity entry with MDCK is “Toxic”.
As usually defined, the inhibition is the relative decrease from the control value, in per cent. With `C=C[C@@H]1C2=CCOC(=O)C2=CO[C@H]1O[C@@H]1O[C@H](COC(=O)c2ccccc2)[C@H](N=[N+]=[N-])[C@H](OC(=O)c2ccccc2)[C@H]1OC(=O)c1ccccc1`, in the data set with Hepatitis C virus [1], the inhibition at 1 µM was 0.2%. The inhibition at 5 µM in the data set with Hepatitis C virus [2] stood at 17.9%.
On to `C=C[C@@H]1C2=CCOC(=O)C2=CO[C@H]1O[C@@H]1O[C@H](COC(=O)c2ccccc2)[C@@H](O)[C@H](OC(=O)c2ccccc2)[C@H]1OC(=O)c1ccccc1`, for which the inhibition at 1 µM in the data set with Hepatitis C virus [1] stood at 0.7%. For the same molecule, in the data set with Hepatitis C virus [2], the inhibition at 5 µM is 8.1%.
Regarding `C=C[C@@H]1C2=CCOC(=O)C2=CO[C@H]1O[C@@H]1O[C@H](CNC(C)=O)[C@@H](O)[C@H](O)[C@H]1O`, in the data set on Hepatitis C virus [1], the inhibition at 1 µM was 0.2%. The inhibition at 5 µM in the data set on Hepatitis C virus [2] turned out to be 11.2%.
As to `C=C[C@@H]1C2=CCOC(=O)C2=CO[C@H]1O[C@@H]1O[C@H](COC(=O)c2ccccc2)[C@@H](SC(C)=O)[C@H](OC(=O)c2ccccc2)[C@H]1OC(=O)c1ccccc1`, the inhibition result with Hepatitis C virus [3] is “Dose-dependent effect”. Further, the inhibition at 1 µM in the data set on Hepatitis C virus [1] stood at 0.2%. Also, the inhibition at 5 µM in the data set on Hepatitis C virus [2] was 45.1%.
For `C=C[C@@H]1C2=CCOC(=O)C2=CO[C@H]1O[C@@H]1O[C@H](CO)[C@@H](F)[C@H](O)[C@H]1O`, in that order: “Dose-dependent effect”, 0.9% and 45.9%.
`C=C[C@@H]1C2=CCOC(=O)C2=CO[C@H]1O[C@@H]1O[C@H](CO)[C@@H](O)[C@H](O)[C@H]1O` [GENTIOPICROSIDE]: the inhibition at 1 µM in the data set with Hepatitis C virus [1] was 0.6%. Moreover, the inhibition at 5 µM in the data set with Hepatitis C virus [2] came out at 2.1%.
For the molecule `C=C[C@@H]1C2=CCOC(=O)C2=CO[C@H]1O[C@@H]1O[C@H](CO)[C@H](S)[C@H](O)[C@H]1OC(=O)c1ccccc1`, the inhibition at 1 µM in the data set with Hepatitis C virus [1] came out at 0.3%. Further, the inhibition at 5 µM in the data set with Hepatitis C virus [2] was 4.5%.
For the molecule `C=C[C@@H]1C2=CCOC(=O)C2=CO[C@H]1O[C@@H]1O[C@H](CF)[C@@H](O)[C@H](O)[C@H]1O`, in the data set on Hepatitis C virus [1], the inhibition at 1 µM was found to be 0.3%. Moreover, the inhibition at 5 µM with Hepatitis C virus [2] is 1%.
In general, pIC50 refers to the negative decadic logarithm of the IC50, by convention in mol/L. As for `C=C[C@@H]1C2=CCOC(=O)C2=CO[C@H]1O[C@@H]1OC(COC(=O)c2ccccc2)=C[C@H](OC(=O)c2ccccc2)[C@H]1OC(=O)c1ccccc1`, the inhibition result in the data set with Hepatitis C virus [3] is “Dose-dependent effect”. In addition, in the data set on Hepatitis C virus [1], the inhibition at 1 µM stood at 0.5%. In data set [4], the result was Active. Moreover, the inhibition at 5 µM in the data set on Hepatitis C virus [2] is 40.3%. In addition, the pIC50 in data set [5] is 4.36. Moreover, the Activity result with MDCK is “Non-Toxic”.
`C=C[C@@H]1C2=CCOC(=O)C2=CO[C@H]1O[C@@H]1O[C@H](COC(=O)c2ccccc2)[C@@H](F)[C@H](OC(=O)c2ccccc2)[C@H]1OC(=O)c1ccccc1`: in data set [4], the outcome was Active. Moreover, in the data set with MDCK, the Activity result is given as “Non-Toxic”.
For `C=C[C@@H]1C2=CCOC(=O)C2=CO[C@H]1O[C@@H]1O[C@H](COC(=O)c2ccccc2)[C@H](F)[C@H](OC(=O)c2ccccc2)[C@H]1OC(=O)c1ccccc1`, in the data set with Hepatitis C virus [1], the inhibition at 1 µM stood at 0.1%. Besides, the inhibition at 5 µM with Hepatitis C virus [2] was determined as 0.2%.
With `C=C[C@@H]1C2=CCOC(=O)C2=CO[C@H]1O[C@@H]1O[C@H](CO)[C@@H](N=[N+]=[N-])[C@H](O)[C@H]1O`, the inhibition at 1 µM with Hepatitis C virus [1] stood at 0.2%. The result in data set [4] was Active. In addition, in the data set with Hepatitis C virus [2], the inhibition at 5 µM was 0.4%. In the data set on MDCK, the Activity entry is on record as “Non-Toxic”.
For the molecule `C=C[C@@H]1C2=CCOC(=O)C2=CO[C@H]1O[C@@H]1O[C@H](CF)[C@@H](OC(C)=O)[C@H](OC(C)=O)[C@H]1OC(C)=O`, in the data set with Hepatitis C virus [1], the inhibition at 1 µM was determined as 1.1%. For the same molecule, the inhibition at 5 µM in the data set with Hepatitis C virus [2] was found to be 7.8%.
For the molecule `C=C[C@@H]1C2=CCOC(=O)C2=CO[C@H]1O[C@@H]1O[C@H](CSC(C)=O)[C@@H](OC(C)=O)[C@H](OC(C)=O)[C@H]1OC(C)=O`, in the data set on Hepatitis C virus [1], the inhibition at 1 µM is 30.4%. For the same molecule, the outcome in data set [4] was Active. The inhibition at 5 µM in the data set with Hepatitis C virus [2] came to 21.7%. Further, the Activity entry with MDCK was “Non-Toxic”.
In the case of `C=C[C@@H]1C2=CCOC(=O)C2=CO[C@H]1O[C@@H]1O[C@H](COC(=O)c2ccccc2)[C@@H](N=[N+]=[N-])[C@H](OC(=O)c2ccccc2)[C@H]1OC(=O)c1ccccc1`, the inhibition at 1 µM with Hepatitis C virus [1] was determined as 0.1%. Further, in the data set on Hepatitis C virus [2], the inhibition at 5 µM came to 4.7%.
As to `C=C[C@@H]1C2=CCOC(=O)C2=CO[C@H]1O[C@@H]1O[C@H](CSC)[C@@H](OC(C)=O)[C@H](OC(C)=O)[C@H]1OC(C)=O`, the result in data set [4] was Active. For the same molecule, the Activity result in the data set on MDCK is reported as “Non-Toxic”.
In the case of `C=C[C@@H]1C2=CCOC(=O)C2=CO[C@H]1O[C@@H]1O[C@H](COC(=O)c2ccccc2)[C@H](SC(C)=O)[C@H](OC(=O)c2ccccc2)[C@H]1OC(=O)c1ccccc1`, in the data set with Hepatitis C virus [1], the inhibition at 1 µM is 9.5%. In the data set on Hepatitis C virus [2], the inhibition at 5 µM came out at 26.6%.
Take `CC1(C)CC[C@]2(C(=O)O)[C@H](O)C[C@]3(C)C(=CC[C@@H]4[C@@]5(C)CC[C@H](O)C(C)(C)[C@@H]5CC[C@]43C)[C@@H]2C1`: the inhibition at 1 µM with Hepatitis C virus [1] is 30.7%. Further, the inhibition at 5 µM with Hepatitis C virus [2] came out at 69.6%.
`C=C[C@@H]1C2=CCOC(=O)C2=CO[C@H]1O[C@@H]1O[C@H](CO)[C@@H](S)[C@H](O)[C@H]1O`: the inhibition at 1 µM with Hepatitis C virus [1] amounted to 5.6%. The inhibition at 5 µM in the data set on Hepatitis C virus [2] worked out at 18.6%.
With `C=C[C@@H]1C2=CCOC(=O)C2=CO[C@H]1O[C@@H]1O[C@H](CSC)[C@@H](O)[C@H](O)[C@H]1O`, the inhibition at 1 µM in the data set with Hepatitis C virus [1] came to 14.9%. For the same molecule, the outcome in data set [4] was Active. Also, the inhibition at 5 µM in the data set with Hepatitis C virus [2] came out at 21%. Also, in the data set with MDCK, the Activity entry was “Non-Toxic”.
Take `C=C[C@@H]1C2=CCOC(=O)C2=CO[C@H]1O[C@@H]1O[C@H](COC(=O)c2ccccc2)[C@@H](OS(C)(=O)=O)[C@H](OC(=O)c2ccccc2)[C@H]1OC(=O)c1ccccc1`: in the data set on Hepatitis C virus [3], the inhibition result is “Dose-dependent effect”. Besides, the inhibition at 1 µM in the data set with Hepatitis C virus [1] stood at 38.2%. Besides, the result in data set [6] and in data set [4] was Active. In addition, the inhibition at 5 µM with Hepatitis C virus [2] amounted to 40.4%. In data set [5], the pIC50 is 4.40. Besides, the Activity entry in the data set with MDCK is recorded as “Non-Toxic”.
In the case of `CCOC(=O)C1=C[C@@H](OC(CC)CC)[C@H](NC(C)=O)[C@@H](N)C1` [OSELTAMIVIR], in data set [5], the pIC50 was 4.47.
Consider `C=C[C@@H]1C2=CCOC(=O)C2=CO[C@H]1O[C@@H]1O[C@H](CO)[C@H](F)[C@H](O)[C@H]1O`, for which the inhibition at 1 µM in the data set with Hepatitis C virus [1] came out at 0.7%. Further, the result in data set [4] was Active. Further, the inhibition at 5 µM with Hepatitis C virus [2] came to 13.3%. Also, the negative logarithm of the IC50 (pIC50) in data set [5] is 4.34. In addition, the Activity entry in the data set on MDCK is “Non-Toxic”.
Take `C=C[C@@H]1C2=CCOC(=O)C2=CO[C@H]1O[C@@H]1O[C@H](CO)[C@H](N=[N+]=[N-])[C@H](O)[C@H]1O`: the inhibition at 1 µM in the data set on Hepatitis C virus [1] worked out at 11.7%. For the same molecule, the outcome in data set [4] was Active. Further, in the data set on Hepatitis C virus [2], the inhibition at 5 µM is 23.3%. The Activity result with MDCK is reported as “Non-Toxic”.
As for `C=C[C@@H]1C2=CCOC(=O)C2=CO[C@H]1O[C@@H]1O[C@H](CNC(C)=O)[C@@H](OC(C)=O)[C@H](OC(C)=O)[C@H]1OC(C)=O`, the inhibition at 1 µM in the data set with Hepatitis C virus [1] was 9.1%. In addition, in the data set with Hepatitis C virus [2], the inhibition at 5 µM was 8.8%.
Turning to `C=C[C@@H]1C2=CCOC(=O)C2=CO[C@H]1O[C@@H]1O[C@H](CS)[C@@H](O)[C@H](O)[C@H]1O`, the inhibition at 1 µM in the data set with Hepatitis C virus [1] came out at 0.2%. Moreover, the outcome in data set [4] was Active. Further, the inhibition at 5 µM in the data set with Hepatitis C virus [2] came out at 0.1%. In addition, the Activity entry with MDCK is recorded as “Non-Toxic”.
